Compound activity (PubChem BioAssay)
KCNQ1 pot = human KCNQ1 channel potentiation or activation. P51787. CHO-K1 KCNQ1, thallium flux FluxOR fluorescence; stronger effect = higher value. B-score at 10 µM. 0.35% of 310,000 active. AID 2648;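 active = fluorescence ratio B-score, a plate-corrected score, at least three library SD, with initial intensity B-score within 5 SD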
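Test system: CHO-K1 cells stably expressing KCNQ1 / Medium: assay buffer / Also added: depolarizing K+/Tl+ stimulus, K2SO4 and Tl2SO4 each 12.5 mM in 5x stock / Incubation: 90 min dye loading and 20 min compound exposure, both at room temperature / Signal: thallium influx via FluxOR fluorescence, kinetic imaging / Evaluation: B score of baseline-normalized fluorescence ratio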
KCNK9 inh = human KCNK9 channel inhibition. B-score at 10 µM. HEK293 KCNK9, FluxOR thallium flux fluorescence; stronger effect = lower value. 1.2% of 310,000 active. Q9NPC2;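 active = ratio B-score over 3 SD below the library mean, with starting fluorescence within 5 SD of its mean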;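 note: negative B-score means less thallium flux so channel inhibition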
hERG rescue = hERG (human) protection from proarrhythmic block. Q12809. CHO-hERG, FluxOR thallium flux, dofetilide IC70 present. activation (rescue from dofetilide block), less the hit threshold, % at 10 µM. 0.51% of 310,000 active;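 active = activation above the mean of controls blocked by dofetilide plus 5 SD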;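 note: thallium influx through hERG after potassium depolarization seen as dye fluorescence rise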
KCNQ1 block = human KCNQ1 channel inhibition | P51787 | CHO-K1 KCNQ1, FluxOR thallium flux fluorescence; stronger effect = higher value | B-score at 10 µM | 1.3% of 310,000 active | AID 2642;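 active = compounds whose thallium flux B-score, printed positive for inhibition, exceeds three library SD while starting fluorescence stays within three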;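 note: channel opened by potassium depolarization with thallium stimulus after 20 min compound exposure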
Kir21 inh = blocks the mouse Kir2.1 inward-rectifier potassium channel; P35561; AID 1672; B-score at 10 µM; HEK293-Kir2.1, FluxOR thallium flux fluorescence; stronger effect = lower value; 0.85% of 310,000 active;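 active = fluorescence ratio B-score at or below minus 3 SD of library scores, with starting-brightness B-score within 2 SD, cut at about -4.2 in these data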;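 note: channel flux triggered by added potassium and thallium sulfate stimulus; B-score of peak minus minimum fluorescence over baseline after thallium stimulus; more negative B-score means stronger Kir2.1 block with less thallium influx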
KCNK3 inh = human KCNK3 channel inhibition, primary screen; O14649; CHO-KCNK3 thallium flux, FluxOR fluorescence; stronger effect = lower value; B-score at 10 µM; 0.84% of 340,000 active; AID 602410;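 active = B-score under library mean minus 4 SD, starting fluorescence ratio at most library mean plus 5 SD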;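 note: more negative B-score means stronger inhibition of thallium flux through KCNK3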
Target sequence (O14649 whole entry, looked up): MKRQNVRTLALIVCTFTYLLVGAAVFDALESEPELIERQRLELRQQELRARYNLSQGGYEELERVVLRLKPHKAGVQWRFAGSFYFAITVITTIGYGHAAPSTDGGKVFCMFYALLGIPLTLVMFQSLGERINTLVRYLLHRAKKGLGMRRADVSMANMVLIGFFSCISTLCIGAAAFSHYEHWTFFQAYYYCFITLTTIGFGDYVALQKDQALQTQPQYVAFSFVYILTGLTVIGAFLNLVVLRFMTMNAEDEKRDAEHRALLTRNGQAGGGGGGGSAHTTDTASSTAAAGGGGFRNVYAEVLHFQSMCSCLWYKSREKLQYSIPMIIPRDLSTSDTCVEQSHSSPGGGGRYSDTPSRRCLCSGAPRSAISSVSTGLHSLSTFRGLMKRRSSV
Starred values were filed as active, the others as inactive; i = inactive; / = no result given. Compounds with a hit are over-represented: about 3.8% of the library has one in this group of screens.

SMILES	KCNQ1 pot	KCNK9 inh	hERG rescue	KCNQ1 block	Kir21 inh	KCNK3 inh
S=C(N/N=C/c1cccc2ccccc12)Nc1cccc(Cl)c1	8*	i	5.3*	i	-1.4	i
O=C(CC1Sc2ccccc2NC1=O)NNc1ccc(F)cc1 (configuration not stated)	/	/	/	/	/	i
CCOc1ccc(-c2cc(N3C(=O)Nc4ccccc4N3O)n[nH]2)cc1	i	i	-2	i	0.18	i
O=C(NCCN1CCOCC1)c1cccc(S(=O)(=O)N2CCCC2)c1	i	i	-3	i	0.84	i
Cc1ccc(O)c(-c2cc(-c3ccccc3C)[nH]n2)c1	i	-7.4*	-7	i	0.84	i
COc1cc(/C=C(\C#N)c2nc3ccccc3s2)cc([N+](=O)[O-])c1O	i	i	-17	6*	-0.51	i
COc1cccc(OCC(=O)NNC(=O)C(=O)Nc2ccc(OC)cc2OC)c1	11*	i	23*	i	0.56	i
Cc1ccc(S(=O)(=O)c2c(C)nn(C(C)(C)C)c2OC(=O)c2cccs2)cc1	i	i	-4	6*	-0.3	i
Clc1nc(NC2CCCCC2)c2cn[nH]c2n1	/	/	/	/	/	i
O=C(Nc1ccc(N2CCOCC2)cc1)c1cc2c(s1)CCCCC2	i	i	-7	i	1.5	i
CN(C(=O)CCn1c(=S)oc2ccccc21)c1ccc(F)cc1	i	i	-12	i	-5.6*	i
COc1ccc(NC(=O)CN2C(=O)NC(C)(c3ccc4c(c3)OCO4)C2=O)cc1S(N)(=O)=O (configuration not stated)	/	/	/	/	/	i
CCOC(=O)c1c(C)n(-c2ccccc2)c2ccc(O)c(CN(C)C)c12	i	i	-17	i	-4.7*	i
CCC(C)(C)NC(=O)C(c1cccc(OC)c1)N(C(=O)c1ccn[nH]1)c1cccc(OC)c1 (configuration not stated)	i	i	-14	8*	-1.5	i
CCC(CC)C(=O)c1c[nH]c(C(=O)N2CCN(c3ccc(OC)cc3)CC2)c1	i	i	-6	i	1.8	i
COc1ccc(NC(=S)N2CCN(C/C=C/c3ccccc3)CC2)c(OC)c1	i	i	-6	i	-0.55	i
COC(=O)c1sc(NC(=S)NC(=O)c2ccccc2C)nc1C	42*	i	25*	i	0.41	i
CC(C)(C)NC(=O)C(c1cccs1)N(Cc1ccco1)C(=O)c1csnn1 (configuration not stated)	i	i	-8	i	-2.6	i
O=C(CNC(=O)c1cc(-c2ccccc2)nn1-c1ccccc1)Nc1ccccc1Br	/	/	/	/	/	i
C/C(N)=C(/C#N)C(=O)CSc1cc(C)c2ccccc2n1	i	i	-11	i	0.47	i
Cc1cccc(NC(=S)N(CCCN2CCCC2)Cc2cccn2Cc2ccc(Cl)cc2)c1	i	i	-23	i	-5.3*	i
CC(c1ccccc1)n1c(-c2cccs2)nc2c(c(=O)c3ccccc3n2C)c1=O (configuration not stated)	i	-8.1*	-5	i	-0.31	i
CC(C)NC(=NCc1ccc(Cl)cc1Cl)Nc1ccccc1	i	i	-5	6*	-3	i
Cc1cc(C=C2C(=O)c3ccccc3C2=O)c(C)n1-c1ccc(Cl)cc1	i	-7*	-9	i	1.8	i
CC(C)N1CC=C2C(C#N)=C(N)C(C#N)(C#N)[C@H](c3ccoc3)[C@H]2C1	i	i	-12	7*	-4.3	/
SMILES	KCNQ1 pot	KCNK9 inh	hERG rescue	KCNQ1 block	Kir21 inh	KCNK3 inh
Cc1sc2nc(C(C)C)nc(SCC(=O)N3CCOCC3)c2c1C	i	i	-1	i	0.44	i
C=CCn1c(SCC(N)=O)nc2sc3c(c2c1=O)CCC3	i	i	1	i	2.2	i
O=[N+]([O-])c1cccc(-c2nc(-c3ccccc3)c(-c3cccs3)[nH]2)c1	i	i	-3	i	2.3	i
Cc1cccc(/C=C2/Sc3ccc(C(=O)NCCN4CCCC4)cc3NC2=O)c1	i	i	-32	6*	-2.8	i
Cc1ccc2nc(Nc3ccc(C)c(C)c3)c3nncn3c2c1	i	i	-6	i	1.8	i
CCOC(=O)Cn1c(-c2ccccc2)nc2ccccc2c1=O	i	i	-12	i	-0.17	i
FC(F)(F)c1cnc2c(c1)[nH]c(=S)n2-c1ccc(Cl)cc1	i	i	5.5*	i	3.9	i
CCN1CCN(CCOc2ccccc2-c2ccccc2)CC1	i	i	-5	i	-5.3*	i
CCn1c(=O)c(C(C)=O)nc2ccccc21	i	i	-5	i	0.2	i
Oc1cccc(Nc2nc(NCC3CCCO3)c3ccccc3n2)c1 (configuration not stated)	i	i	-38	9*	-8.1*	i
CCN(CC)c1ccc(/C=C/c2nc3ccccc3s2)cc1	i	i	-8	8*	-3.9	/
O=C(Nc1ccccc1)/C(=C/c1ccccc1)c1ccccc1	i	-7*	-11	i	0.63	i
Nc1ccccc1C(=O)N1O[C@@H]2C=C[C@H]1CC2	/	/	/	/	/	i
Oc1ccc2ccccc2c1-c1sc(Nc2ccccc2)n[n+]1-c1ccc(F)cc1	i	i	-22	9*	-0.32	i
Cc1ccccc1/C=C/C(=O)c1ccc([N+](=O)[O-])o1	i	i	-11	7*	-1.9	/
Cc1ncsc1C(=O)N1N=C2/C(=C/c3ccccc3)CCCC2C1c1ccccc1 (configuration not stated)	i	-7.6*	-17	7*	0.81	i
CCOc1ccc(CN(C(=O)c2oc3cc(C)ccc3c2C)C2CCS(=O)(=O)C2)cc1 (configuration not stated)	i	-6.7*	-16	i	-2.3	i
COc1cc(CCC(=O)OCC(=O)NCc2ccc(Cl)cc2)cc(OC)c1OC	i	i	-4	i	-4.4*	i
O=C(N[C@@H](Cc1ccccc1)C(=O)N1CCN(S(=O)(=O)c2ccc(F)cc2)CC1)c1ccco1	/	/	/	/	/	i
